Compound activity as filed in PubChem BioAssay.
Only some compounds are listed: those with a hit (about 9.3% of all), similar ones and a draw of the others.
hDAT+cocaine: changed hDAT dopamine uptake under cocaine IC80, either direction, primary screen, cocaine antagonist project, cell-based, LLC-PK1 hDAT, [14C]-dopamine uptake, MLSMR | Sodium-dependent dopamine transporter (Homo sapiens), Q01959 | LLC-PK1 hDAT cells, [14C]-dopamine uptake with cocaine IC80; actives deviate in either direction | B-score at 10 µM | hit rate 1.3% among 110,000 | AID 449768, 2010;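 active means Z score or B-score, a plate-position-corrected score, falls beyond the plate's 99.7% confidence bounds, in either direction; inactive means both scores lie inside the 99.7% bounds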
Target sequence (Q01959 whole entry, looked up): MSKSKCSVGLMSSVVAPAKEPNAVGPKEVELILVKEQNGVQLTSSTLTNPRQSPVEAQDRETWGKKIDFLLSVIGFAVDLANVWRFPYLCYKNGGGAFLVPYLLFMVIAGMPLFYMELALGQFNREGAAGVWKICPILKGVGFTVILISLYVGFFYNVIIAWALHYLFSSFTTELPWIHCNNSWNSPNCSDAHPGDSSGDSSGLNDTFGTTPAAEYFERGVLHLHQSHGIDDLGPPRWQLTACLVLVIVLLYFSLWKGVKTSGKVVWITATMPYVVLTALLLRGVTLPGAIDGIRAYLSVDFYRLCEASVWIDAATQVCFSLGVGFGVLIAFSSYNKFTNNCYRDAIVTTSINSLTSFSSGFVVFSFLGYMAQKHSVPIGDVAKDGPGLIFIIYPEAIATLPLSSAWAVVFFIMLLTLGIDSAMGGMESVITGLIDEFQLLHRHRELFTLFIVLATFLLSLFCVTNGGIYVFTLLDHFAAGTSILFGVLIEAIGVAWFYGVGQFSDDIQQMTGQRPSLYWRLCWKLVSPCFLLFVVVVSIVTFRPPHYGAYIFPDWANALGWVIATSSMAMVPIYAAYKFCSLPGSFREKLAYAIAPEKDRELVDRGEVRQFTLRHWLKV
PostGolgi ctrl: growth inhibition of yeast control strain, primary screen, counter-screen for post-Golgi transport modulator project; efflux-deficient yeast background strain, growth absorbance A615, 16 h; inhibition, % at 10 µM; AID 738, 2007; hit rate 5% among 98,000
D1 allo mod: D1 CRE-luciferase signal change, two-sided – cell-based, HEK293 D1, dopamine EC30, D1 allosteric modulator project, primary screen; D(1A) dopamine receptor (Homo sapiens), P21728; dopamine EC30 potentiation; actives deviate in either direction; B-score at 10 µM; hit rate 5.9% among 58,000;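 active means luminescence count or its row- and column-corrected plate score outside the 99.7% band of the plate's sample wells, on either side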
Ecoli tolC: growth inhibitors of E. coli tolC mutant, primary screen, strain BW25113 ΔtolC::kan, 384-well | growth inhibition, % at 10 µM (by protocol) | hit rate 2.2% among 65,000 | OD615;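 active means growth inhibition at or above a cutoff equal to the mean over every tested compound plus 3 SD, cut at about 60% in these data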;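 further: growth measured after 20 h incubation at 37 °C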
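Test system: tolC-deleted E. coli BW25113; medium: LB with kanamycin 50 µg/mL; compound: single-point testing at 10 µM; incubation: 20 h compound exposure of bacteria at 37 °C; signal: OD at 615 nm; evaluation: growth inhibition in percent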
E coli WT exp: growth inhibitors of wild-type E. coli, primary screen, strain BW25113, expanded library, OD600. OD600 absorbance. growth inhibition, % at 100 µM. hit rate 0.15% among 98,000. AID 710, 2007;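 active means growth inhibition above about 50% at one test dose, limit read from the data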;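 further: growth measured after 20 h incubation at 37 °C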
PostGolgi yeast: phenotypic screen on post-Golgi transport, primary screen; post-Golgi transport phenotypic cell assay; hit rate 0.9% among 98,000; inhibition, % at 10 µM; AID 739, 2007;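 further: yeast cells grown in 1536-well plates; yeast grown about 18 h at 30C before absorbance read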
D1 PAM confirm: D1 receptor positive allosteric modulators, retest, confirmation, cell-based, HEK293 D1, CRE-luciferase, duplicate | shares compounds with D1 allo mod | dopamine EC30 potentiation; stronger effect = higher value | luminescence at 10 µM | hit rate 88% among 2,200 | AID 642, 2007;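 active means luminescence in either of two replicates above the same-plate mean plus 3 SD of the low-dose dopamine control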
D1 ag no DA: D1 receptor agonism without dopamine, confirmation, mechanism study for D1 allosteric modulator project, cell-based, HEK293 D1, CRE-luciferase, secondary assay 1; shares compounds with D1 allo mod; luminescence, no dopamine; stronger effect = higher value; luminescence at 10 µM; hit rate 0.8% among 1,900; AID 646, 2007; in the data active means luminescence above about 3900
Isoprot counter: alters isoproterenol CRE-luciferase response in HEK293 cells; shares compounds with D1 allo mod; HEK293 D1 CRE-luciferase, isoproterenol EC30 counter-screen; calls only at 10 µM; hit rate 63% among 2,200;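 active means luminescence in either replicate above plate mean of wells with a partly effective reference agonist dose plus 3 SD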;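 further: isoproterenol raises cAMP through native beta-adrenoceptor Gs so signal bypasses D1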
Large screens that a line does not name were inactive (follow-up assays come after a bar, where shown). Unless noted, no stated cut-off is given here; in the data, active means inhibition above about 30%; inactive means the rest.

Cc1cc(C)n(Cc2ccccc2Cl)n1	none
C=C(C)c1cccc(C(C)(C)NC(=O)Nn2cnnc2)c1	D1 allo mod 5.95 | D1 PAM confirm inactive | D1 ag no DA inactive | Isoprot counter inactive
Cc1n[nH]c(C)c1Cc1ccc(C(=O)O)cc1	none
O=CN/C=C/c1cc(O)ccc1O	none (no result: PostGolgi ctrl, D1 allo mod, Ecoli tolC, E coli WT exp, PostGolgi yeast)
CCOc1ccc(CCNC(=O)c2oc3c(c2C)-c2[nH]ncc2CC3)cc1OCC	D1 allo mod 10.6 | D1 PAM confirm 24696 | D1 ag no DA inactive | Isoprot counter active
CC(=O)N=c1sc2nc3ccccc3nc2n1N(C(C)=O)C(C)=O	D1 allo mod 2.8 | D1 PAM confirm 8388 | D1 ag no DA inactive | Isoprot counter inactive
O=C(c1ccco1)N1CCN(S(=O)(=O)c2ccc3c(c2)CCN3C(=O)C2CC2)CC1	D1 allo mod 4.2 | D1 PAM confirm 11508 | D1 ag no DA inactive | Isoprot counter inactive
CCN(CC)CCOc1c(Br)ccc2c1sc1nc3n(c(=O)c12)CCC3	D1 allo mod 2.7 | D1 PAM confirm 8312 | D1 ag no DA inactive | Isoprot counter inactive
OC(CN1CCOCC1)CN1CCOCC1	D1 allo mod 2.6 (no result: hDAT+cocaine) | D1 PAM confirm inactive | D1 ag no DA inactive | Isoprot counter inactive
Cc1ccc(S(=O)(=O)N2CC3CCC2C3)cc1 (stereo not drawn)	D1 allo mod 4.37 | D1 PAM confirm 6724 | Isoprot counter inactive
CCN(C(=O)CN1CCN(c2ccc(OC)cc2)CC1)c1c(N)n(Cc2ccccc2)c(=O)[nH]c1=O	none (no result: hDAT+cocaine)
COc1ccc(-c2noc(COc3ccccc3OC)n2)cc1OC	D1 allo mod 10.9 | D1 PAM confirm 17132 | D1 ag no DA inactive | Isoprot counter active
N#Cc1c2c(nc(N)c1-c1ccccc1)CCCCC2	D1 allo mod 4.52 (no result: Ecoli tolC) | D1 PAM confirm 7208 | D1 ag no DA inactive | Isoprot counter inactive
CN1CCN(S(=O)(=O)c2ccc(-c3ccc(S(=O)(=O)N4CCN(C)CC4)cc3)cc2)CC1	none (no result: hDAT+cocaine, PostGolgi ctrl, E coli WT exp, PostGolgi yeast)
Clc1ccc(C2=Nn3c(nnc3-c3cccs3)SC2)cc1	none (no result: PostGolgi ctrl, D1 allo mod, Ecoli tolC, E coli WT exp, PostGolgi yeast)
CC(C)CCNC(=O)c1nnc(Cc2ccc(Cl)cc2)o1	none (no result: D1 allo mod, Ecoli tolC)
O=C(NCc1ccc(F)cc1)c1ccc2c(c1)S(=O)(=O)c1ccccc1C2=O	none (no result: PostGolgi ctrl, D1 allo mod, Ecoli tolC, E coli WT exp, PostGolgi yeast)
O=C(Nc1cccnc1)c1cnn2cccnc12	D1 allo mod 4.6 | D1 PAM confirm 7304 | D1 ag no DA inactive | Isoprot counter active
C=CCn1c(O)c(N=NC(=O)c2ccc3c(c2)OCO3)c2ccccc21	none (no result: D1 allo mod, Ecoli tolC)
Cc1c(NC(=O)C(C)N2C(=O)c3ccccc3C2=O)c(=O)n(-c2ccccc2)n1C (stereo not drawn)	none
O=C(c1ccco1)N1CCN(c2nnc(-c3ccccc3)c3ccccc23)CC1	none (no result: D1 allo mod, Ecoli tolC)
CCc1ccc(-c2nc(CN3CCC(C(=O)N4CCN(c5ccccn5)CC4)CC3)c(C)o2)cc1	D1 allo mod 7.1 (no result: hDAT+cocaine) | D1 PAM confirm 6240 | Isoprot counter active
COCCCNC(=O)C1CCN(c2ncccn2)CC1	D1 allo mod 1.77 | D1 PAM confirm inactive | D1 ag no DA inactive | Isoprot counter inactive
COc1cccc(CC(NC(C)=O)C(=O)NC2CCN(S(=O)(=O)c3ccc4ccccc4c3)CC2)c1 (stereo not drawn)	none (no result: D1 allo mod, Ecoli tolC)
CCOC(=O)c1cn2c3c(c(F)c(F)c(F)c3c1=O)SC(N1CCCC1)=N2	none (no result: hDAT+cocaine, PostGolgi ctrl, E coli WT exp, PostGolgi yeast)
O=C(Nc1ncnc2sc3c(c12)CCCCC3)c1ccco1	D1 allo mod 5.28 | D1 PAM confirm 9540 | D1 ag no DA inactive | Isoprot counter inactive
COc1ncnc2c1N[C@@](C)(O)c1c(F)c(F)c(F)c(F)c1S2	D1 allo mod 5.72 | D1 PAM confirm 8300 | D1 ag no DA inactive | Isoprot counter inactive
COc1ccc(C2C(C#N)=C(N)Oc3n[nH]c(-c4ccccn4)c32)c(OC)c1OC (stereo not drawn)	D1 allo mod 11 (no result: hDAT+cocaine) | D1 PAM confirm 17692 | D1 ag no DA inactive | Isoprot counter active
COc1ccc(-c2nnc(SC(C)C(=O)Nc3cccc(Cl)c3)o2)cc1 (stereo not drawn)	none
C=CCSc1nc(O)c(CC)c(=O)n1C(C)CC (stereo not drawn)	none
CCN(CC)CCNC(=O)c1c(O)c2cc(OC)c(OC)cc2[nH]c1=O	none (no result: hDAT+cocaine)
Cc1noc(C)c1CSc1nnc2scc(-c3ccccc3)n12	D1 allo mod 10.5 | D1 PAM confirm 13660 | D1 ag no DA inactive | Isoprot counter active
Cc1nnc(NC(=O)CSc2nc(C(C)C)nc3ccccc23)s1	none (no result: D1 allo mod, Ecoli tolC)
Cn1c(N2CCCC2)nc2c1c(=O)n(Cc1ccc(F)cc1)c(=O)n2C	D1 allo mod 4.5 | D1 PAM confirm 12452 | D1 ag no DA inactive | Isoprot counter active
Cc1nc(SCC#N)c2c(C)c(C)sc2n1	D1 allo mod 5.8 | D1 PAM confirm 13352 | D1 ag no DA inactive | Isoprot counter active
Cc1ccccc1OCC(=O)N(Cc1nc(-c2ccccc2)no1)C(C)C	none
C/C(Cl)=C\Cn1c(N2CCCC2)nc2c1c(=O)[nH]c(=O)n2C	D1 allo mod 11 | D1 PAM confirm 16008 | D1 ag no DA inactive | Isoprot counter active
O=C1NC2CCCCC2NC1CC(=O)N1CCN(c2ccccc2)CC1 (stereo not drawn)	none (no result: hDAT+cocaine, PostGolgi ctrl, E coli WT exp, PostGolgi yeast)
COc1nc(N(c2ccccc2)c2ccccc2)nc(-n2ccnc2)n1	PostGolgi ctrl 95.7, D1 allo mod 4.26, Ecoli tolC 94.5, PostGolgi yeast 93.8 | D1 PAM confirm 12628 | D1 ag no DA inactive | Isoprot counter active
CCOC(=O)/C(C#N)=C1/C=CN(c2ccc(C)cc2)C=N1	none (no result: D1 allo mod, Ecoli tolC)
CCOC(=O)c1sc(NC(NC(=O)c2ccco2)(C(=O)OC)C(F)(F)F)nc1C (stereo not drawn)	D1 allo mod 5.6 | D1 PAM confirm 8940 | D1 ag no DA inactive | Isoprot counter active
C=CCN(C(=O)CSc1nc2[nH]ncc2c(=O)n1-c1ccccc1OC)c1ccccc1	none (no result: hDAT+cocaine)
COc1ccc(CCNC(=O)CSc2nnc(-c3cccc(C)c3)o2)cc1OC	none
COC(=O)c1sccc1NC(=O)c1cc(C)on1	D1 allo mod 3.44 (no result: hDAT+cocaine) | D1 PAM confirm 10948 | D1 ag no DA inactive | Isoprot counter active
CCn1c(SCc2nc(-c3ccc(OC)c(OC)c3)no2)nnc1-c1cccs1	D1 allo mod 5.34 | D1 PAM confirm 11432 | D1 ag no DA inactive | Isoprot counter active
